Here are results for three molecules from ChEMBL document CHEMBL1156862, “Synthesis of C-glycoside analogues of beta-galactosamine-(1-->4)-3-O-methyl-D-chiro-inositol and assay as activator of protein phosphatases PDHP and PP2Calpha” (Bioorg Med Chem, 2010).

For experiment [1], the target named is T1, Protein phosphatase 1A (Mus musculus) (UniProt P49443).
T1 sequence (whole entry): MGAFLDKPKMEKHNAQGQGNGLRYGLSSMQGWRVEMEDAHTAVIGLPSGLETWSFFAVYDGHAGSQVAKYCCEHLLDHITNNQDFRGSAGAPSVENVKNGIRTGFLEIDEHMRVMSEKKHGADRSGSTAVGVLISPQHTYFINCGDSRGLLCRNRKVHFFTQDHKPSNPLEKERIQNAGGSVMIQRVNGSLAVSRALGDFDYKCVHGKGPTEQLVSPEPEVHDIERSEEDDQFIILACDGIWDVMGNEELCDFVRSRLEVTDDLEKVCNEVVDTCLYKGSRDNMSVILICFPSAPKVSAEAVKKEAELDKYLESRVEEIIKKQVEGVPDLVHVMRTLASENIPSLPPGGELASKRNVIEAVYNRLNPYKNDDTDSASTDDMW
Put plainly: Activation of mouse recombinant GST-tagged PP2Calpha assessed as phosphate release using para-Nitrophenyl phosphate substrate. The method in brief:
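Mouse wild-type GST-PP2Cα fusion (1 µg) at rt in 0.1 M Tris-HCl pH 8.0, 2 mM DTT, with varied MnCl₂ or compound. Substrate 5 mM p-nitrophenyl phosphate, 30 min. Stopped with 0.5% SDS, A410. Triplicates, mean ± SD versus concentration.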

For experiment [2], the target named is T1, Protein phosphatase 1A (Mus musculus). Kind of experiment: Activation of mouse recombinant GST-tagged PP2Calpha assessed as phosphate release using octapeptide-phosphate substrate RRRRPp-TPA. The method in brief: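 Mouse wild-type GST-PP2Cα fusion (2 µg) at rt in 0.1 M Tris-HCl pH 8.0, 2 mM DTT, with varied MnCl₂ or compound. Phosphopeptide RRRRPpTPA at 5 µM final, 15 min. Stopped with malachite green, 15 min color, A650. No-enzyme blanks subtracted; triplicates, mean ± SD versus concentration.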

Experiment [3] in a line: Activation of PDHP in absence of 5 mM Mn2+. The method in brief:
(§1)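 Triplicate wells. PDHP and PDH incubated 37 °C 30 min. NaF stop, then pyruvate-ADP and NAD/cocarboxylase/CoA mix, 2 min rt. Activity read as absorbance change at 340 nm; data pooled from two experiments with separately synthesized samples.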

Experiment [4] in a line: Activation of PDHP in presence of 5 mM Mn2+. The method in brief: as §1

Calls of active or inactive are those of the source. The calls are words filed in the database; no cut-off is given here.

Turning to `CO[C@@H]1[C@@H](O)[C@@H](O)[C@H](O)[C@H](O)[C@H]1C[C@@H]1O[C@H](CO)[C@H](O)[C@H](O)[C@H]1N`, the result in experiment [1], in experiment [2] and in experiment [3] was inactive. Also, in experiment [4], the outcome was Active.
With `CO[C@@H]1[C@@H](O)[C@@H](O)[C@H](O)[C@H](O)[C@H]1C[C@@H]1O[C@H](CO)[C@H](O)[C@H](O)[C@H]1O`, the outcome in experiment [1], in experiment [2], in experiment [3] and in experiment [4] was inactive.
With `CO[C@@H]1[C@@H](O)[C@@H](O)[C@H](O)[C@H](O)[C@H]1O[C@@H]1O[C@H](CO)[C@H](O)[C@H](O)[C@H]1N`, the outcome in experiment [1] and in experiment [3] was inactive. Besides, the result in experiment [2] and in experiment [4] was Active.
